# Experimental data of several laboratories.
# Protocols differ between the studies behind these lines.
# Organism: Plasmodium falciparum
# Read-out: parasite growth
SMILES,technique,strain,time,setting,EC50 [µM]
Cc1cc(N[C@H]2CCc3ccc(Cl)cc3C2)n2nc(C(C)(F)F)nc2n1,,K1,,"drug-resistant strain, blood stage",0.0017
O=C1C(O)=C([C@H]2CC[C@H](c3ccc(Cl)cc3)CC2)C(=O)c2ccccc21,SYBR Green,D6,72 h,blood stage,< 0.00025
COCC(C)n1c(SCC(=O)Nc2cc(C(F)(F)F)ccc2Cl)nc2ccccc2c1=O (stereo not drawn),SYBR Green,3D7,,,0.356
Fc1cccc(COc2ccc(Nc3ncnc4ccc(-c5cccc(N6CCOCC6)c5)cc34)cc2Cl)c1,SYBR Green,W2,,"drug-resistant strain, blood stage",0.68
COc1cc2[nH]c(C)c(-c3ccc(Oc4ccc(OC(F)(F)F)cc4)cc3)c(=O)c2cc1Cl,SYBR Green,D6,72 h,blood stage,0.0009
C[C@H]1[C@@H](O)O[C@@H]2O[C@@]3(C)CC[C@H]4[C@H](C)CC[C@@H]1[C@@]24OO3,SYBR Green,3D7,,,0.00356
C[C@@H]1C[C@@H]([C@H](O)CC2CC(=O)NC(=O)C2)C(=O)[C@@H](C)C1,SYBR Green,3D7,,blood stage,0.2
Cc1cc(NC2Cc3cc(F)c(F)cc3C2)n2nc(C(C)(F)F)nc2n1,,K1,,"drug-resistant strain, blood stage",0.049
Cc1noc(-c2cccs2)c1C(=O)NCCc1cccc(Cl)c1,SYBR Green,3D7,,,0.313
O=S(=O)(c1ccc(-c2ccc3ncnc(Nc4ccc(OCc5ccccc5)c(Cl)c4)c3c2)cc1)N1CCOCC1,SYBR Green,W2,,"drug-resistant strain, blood stage",0.72
CCN(CC)CCCC(C)Nc1ccnc2cc(Cl)ccc12 (stereo not drawn),SYBR Green,D6,72 h,blood stage,0.0091
OC(c1cc(C(F)(F)F)nc2c(C(F)(F)F)cccc12)C1CCCCN1 (stereo not drawn),SYBR Green,3D7,,,0.0203
